Measurements as given in the EternaBench riboswitch data.

System: MS2 coat protein
Assay: apparent Kd, MS2 coat protein; higher = weaker binding; RNA-MaP array; FMN 200 µM where present
In short: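 The apparent Kd comes from binding curves fitted cluster by cluster, filtered, and summarised as a median. Those curves followed SNAP-549-labelled MS2 coat protein from 0.7 or 1.5 nM, doubling to 3 µM, on Illumina sequencing-chip clusters where stalled E. coli RNA polymerase had transcribed the designs, without and then with constant ligand. The buffer was 100 mM Tris-HCl pH 7.5, 80 mM KCl, 4 mM MgCl2, BSA, DTT, yeast tRNA and Tween-20, and green signal was normalised to red-channel RNA signal and control-cluster median Fmax.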

[1] = designed as: OFF switch for flavin mononucleotide, no ligand
[2] = ligand present: flavin mononucleotide, designed as: OFF switch for flavin mononucleotide
[3] = designed as: ON switch for flavin mononucleotide, no ligand
[4] = ligand present: flavin mononucleotide, designed as: ON switch for flavin mononucleotide

Sequence	apparent Kd [1] [nM]	apparent Kd [2] [nM]	apparent Kd [3] [nM]	apparent Kd [4] [nM]
UAAUAUUUAUGAUAUUAUUACAUUAGAAGGCAAGACAUGUGGAUACAUGAGGAUCACCCAUGUAUUGAGGAUAUAGACAUAUAU	15.4	19.2	–	–
AGAAACUACGAGAAGGACAUGUGGAAAACCGCAAACAUGAGGAUCACCCAUGUAGGAUAUCGUAGUUUCAGGAUCGUGAGAUCA	772	148	–	–
UGAGCAAGAGGAUAUACAAGGCGACCGUGAGGUCGAGGUUUACAUGAGGAUCACCCAUGUAGAAGGCUUGUUCU	17.2	38.9	–	–
UAUGUUUUUGUGAGGAUAUACUUUGUUUGGUCGUAGUAGAAGGCACAUGAGGAUCACCCAUGUAGAUUUUUGGU	22.8	40.4	–	–
GUGCGGUGAGGAUAUACGUAGGUGAAAAUCUGUGUGCUCCUACAUGAGGAUCACCCAUGUAGAAGGCAUGUCAC	15.5	27.8	–	–
AUUGUUUAUGUAGGAUAUGCCUGGCGUGCCUUCGCAGAAGGACAUGAGGAUCACCCAUGUAUUGCGGUCUGCGUUCAGAUCGCA	53.3	67.2	–	–
GGCGAACAGGCUAACAUGAGGAUCACCCAUGUGGACUCAUGGUAGGAUAUGCUGUACUUUGUACAGCAGAAGGGCCGGUGAGCC	–	–	54.4	315
GUGGUAUUCGUAGGAUAUCCGUCGCCACCGUGUGGAGAAGGACGAACAUGAGGAUCACCCAUGUAUCAUGGUGUGGACGCUGUC	92.1	86.6	–	–
AGUCGGAGCAGAGGAUAUUACAUGAGGAUCACCCAUGUAUAAAGAUCAAGCUGGAAACAGCAAUGUAAGAAGGCUGCUCCGACA	57.4	321	–	–
UGGGUCACAGGAUAUACAUGAGGAUCACCCAUGUCGUAUUUCGUGGCGGAGAGCUCGAGUAGAAGGGUGCAUCC	119	87.4	–	–
UGUGUCUGUAGAGGAUAUCCGGGCGUUCGGCUAGGAGAAGGCUGCAACACAUGAGGAUCACCCAUGUAGGUUGUGUCUCCCUAC	9.9	29.7	–	–
ACUUAAAUACCCAAAAGUCGGGCGGAGGAUAUGGAGCUUCCACCACAUGAGGAUCACCCAUGUCUUCAGAAGGCCGCCCUUGGG	–	–	89.6	8.79
UUAUACAUUCGAGGAUAUCGGUGAGAAAUCUUUCGAGAAGGCGAUUCAUGAUGUAUUAUCCUGGACAUGAGGAUCACCCAUGUA	–	–	148	92.5
GCGAUUGCGUAGAAGGUACAAUAUAUUUCAUUGUAAGGAUAUACUUACAUGAGGAUCACCCAUGUUAAUGGAAUUUGCAAUCGC	–	–	74.1	28.9
CUAUGAGCGAUAGGAUAUACUGAGAUUGAGUGGGUAGAAGGAUCGAUAGUGUAGAAGACAUGAGGAUCACCCAUGUUACGGGCC	–	–	188	186
AAUGGGCAGCAGAAGGCAUGUCAACGGACAUGAGGAUCACCCAUGUAGUAUAGCCGAAAGGCACAUGAGGAUAUGCUGCCCUAA	–	–	19.4	5.14
AUUAUUAAAGUGAGGAUAUCUAGAGCUGCGGCUCUAGAGAAGGCACAUGAGGAUCACCCAUGUCUCAAUUAUUA	18.7	54.4	–	–
UGUUGAUAGCAGAAGGACAUGAGGAUCACCCAUGUAAGGUUACAAAUAUAUGUAGGAUAUGCUAUUGACUAAGAGUGAGCGUUC	8.88	39.5	–	–
ACAUGAUUCAAGAAGGAUGUAUUUGAUUUGAUCAUAGGAUAUUGUUAUUUUGUUUACUCUAAUAACAUGAGGAUCACCCAUGUA	–	–	14.4	10.4
GAAAAGUGAGGAUAUGGUAAUGUAAGUAUGUAGUAUGUAAUCCAGAAGGCACAUGAGGAUCACCCAUGUAAAAG	23	25.2	–	–
CUUUUGUGAGGAUAUCAGUAGUAAAUAUAUAAAAUUACUACUGAGAAGGCACAUGAGGAUCACCCAUGUUCCUC	38.1	274	–	–

Sequence	apparent Kd [1] [nM]	apparent Kd [2] [nM]	apparent Kd [3] [nM]	apparent Kd [4] [nM]
UGCCGAUGAGGAUAUACAUUGAAUUUGAUUCAUGUAAAACUACAUGAGGAUCACCCAUGUAGAAGGCAUUGGCU	16.9	30.4	–	–
UAAAGCUCCGAGAAGGUAUGCGUACAUGAGGAUCACCCAUGUCAAAGCAUAAGGAUAUCGUGUGCGUGCGUCGAAUGUAGGAAA	–	–	10.2	5.55
AUAUAUAACUAAGGAUAUCUGUAUUUUGUUGAAACAUGAGGAUCACCCAUGUUCAUGAAAUUAUAGGAGAAGGUAGAUAUAUAU	–	–	4.93	4.54
UAGAGUCGCGUCAGGAUAUACCACUUAACCCAGUAGUAGAAGGGACAUGAGGAUCACCCAUGUCGGUGUUAGCC	23.2	26.2	–	–
CUGCCCAGUGUGAGGAUAUACAAAGGAAUUCCUUGGUAGAAGGCACAUGAGGAUCACCCAUGUGACUCGCGGUA	20.6	52.7	–	–
GAAGCUAUCGGAGGAUAUUCAUAGCCGAAAGGCACAUGAGGAUCACCCAUGUGCGGAAACGCUUGGGAGAAGGCCGAUAGCUUC	–	–	25.4	14.7
GUGUGCUGAGGAUAUACAUAGGAAGAGAAGAGAAGAGAAGGACAUGAGGAUCACCCAUGUAGAAGGCAGAGUGU	28.2	33.3	–	–
ACGAAGAUACAGAAGGGUAUAUUAGUUAAUUAUAAUUUGGUUAUGCACUACAGGAUAUGUUUAACAUGAGGAUCACCCAUGUUC	–	–	13.9	10.8
AAUUAUUUACAGAAGGAGUAAGAUUAUGUAUUACUAGGAUAUGUUCACAUGAGGAUCACCCAUGUACUAGUAGGUUUUUUAUGU	6.96	7.66	–	–
AUUAUGUUAGGAUAUGCUUAUGGUGGAUAGUCGGAUAUGAUGCAGAAGGGACAUGAGGAUCACCCAUGUACUGA	22.4	22.1	–	–
AAACAUGUCCGAGGAUAUCUGAGAUCAUUUUCAAGAGAAGGCGGACAUGAGGAUCACCCAUGUCUCUCCUCAUCGACUCCAAAU	6.32	21.1	–	–
AAUGCGGCAGGAUAUACAUGAGGAUCACCCAUGUAGAUCAGAUAUAUGGUCGAGCCAUGUAGAAGGGCCGCAAA	30.8	110	–	–
UGAUCUAUGUAGAAGGCCCAUAUCUAUAUUUAGGGAGGAUAUACAUGAGGAUCACCCAUGUAUAGAGCGGGUGGACCCGUCACC	26.7	62.1	–	–
GAGAUGUGAGGAUAUCUAGACCGCGGAAGAGCUGCGGUCCGAGAGAAGGCACAUGAGGAUCACCCAUGUGAUGA	46.2	145	–	–
GGAUAGGACAGAGGAUAUACGUGCUAGAGAUGCUAGCAAAAUUUCCUCACAUGAGGAUCACCCAUGUAGAAGGCUGUCCUAUCG	15.8	393	–	–
GUAACAUGAGGAUCACCCAUGUCGUGCUAGAUGAGUUCUGGUGAGGAUAUACAUGGUAAAUAACUGUAGAAGGUGCUGGGUACA	–	–	159	167
AAACUGUGAGGAUAUGGUGAGUAGUGCCUGAGCGCUGCUCACCAGAAGGCACAUGAGGAUCACCCAUGUAUAAC	24.8	62.1	–	–
UUAACAUGAGGAUCACCCAUGUAUAGAUCGGUUAAUAGAAGUGAGGAUAUGCUUAAAUUCAGGUAGCAGAAGGCACUGGGUACU	–	–	26.9	29.9
GGCGGCGCGGGCCACCGCAGGACCAGAAGGACAUGAGGAUCACCCAUGUGGCAGAACAGGGCGGUGUAGGAUAUGGCAGGCUCG	28.8	64.3	–	–
AAUAUGUUGCAGAAGGUUAUUUUUAUAACGAUCCAUGAGACAUGAGGAUCACCCAUGUAAUAGAUGAAGGAUAUGCAAUAUAUU	6.21	5.84	–	–
GCGAGUAAAGCAGGAUAUCUAUUGUCUCUGUAACAUGAGGAUCACCCAUGUAGAGAAGGGCUUAGUCAUACACUUCGAACUCGC	5.57	5.38	–	–
